For assay [1], the species on record is Mus musculus. Put plainly: Tissue acid-soluble sulfhydryl levels of small bowel mucosa of ICR/Ha mice. The assay is classed as functional. The method, boiled down: (§1)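 Same dosing: 10 μmol po daily for 3 days in cottonseed oil/10% ethanol, vehicle controls, tissues taken 24 h after the last dose. Homogenate (phosphate pH 7.5) used at once. Ellman method: equal volume 4% sulfosalicylic acid, then supernatant plus 9 volumes of 0.1 mM DTNB in 0.1 M phosphate pH 8.0. Read spectrophotometrically. Units µmol SH/g tissue, mean ± SD; ratio = treated/control.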

In assay [2] the target is T1, Glutathione S-transferase Mu 1 (Mus musculus) (UniProt P10649).
T1 sequence (whole entry): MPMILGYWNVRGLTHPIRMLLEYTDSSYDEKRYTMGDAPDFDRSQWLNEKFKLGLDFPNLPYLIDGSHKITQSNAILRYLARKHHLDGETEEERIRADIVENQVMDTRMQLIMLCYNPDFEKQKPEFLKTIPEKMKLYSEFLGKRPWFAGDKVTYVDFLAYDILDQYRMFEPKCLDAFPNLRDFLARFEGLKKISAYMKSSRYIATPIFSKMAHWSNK
In words: GST activity in the cytosols of small bowel mucosa of ICR/Ha mice was determined by using 1-Chloro-2,4-di nitrobenzene as the substrate. The class given is functional. The gist of the method:
(§2)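 Mice (6-8 wk, groups of 4-5, semipurified diet) dosed po once daily for 3 days with 10 μmol in 0.2 mL cottonseed oil/10% ethanol. Vehicle-only controls. Killed 24 h after the last dose. Tissue homogenized in phosphate buffer pH 7.5, then spun at 100000g for 1 h to give cytosol. CDNB conjugation read at 340 nm, 30 °C, pH 6.5 phosphate, 5 mM GSH, 1 mM CDNB. Units µmol/min/mg protein, mean ± SD; ratio = treated/control.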

Assay [3] deals with T1, Glutathione S-transferase Mu 1 (Mus musculus). In words: GST activity in the cytosols of the forestomach of ICR/Ha mice was determined by using 1-Chloro-2,4-dinitrobenzene as the substrate. The assay is classed as functional, tissue-based. Conditions: Stomach. The gist of the method: as §2
For assay [4] the target is unchanged. In words: Ratio is the compound /control(Specific activity in small bowel mucosa(GST)). The class given is functional. The gist of the method:
as §2

Assay [5] can be described thus: Tissue acid-soluble sulfhydryl levels of liver of ICR/Ha mice. The assay is classed as functional, Mus musculus. The method, boiled down:
as §1

Assay [6] addresses T1, Glutathione S-transferase Mu 1 (Mus musculus). In words: Ratio is the compound /control(Specific activity in forestomach). The assay is classed as functional, tissue-based. As to conditions: Stomach. The method, boiled down: as §2
Assay [7] shares this target. In words: GST activity in the cytosols of liver of ICR/Ha mice, using 1-Chloro-2,4-dinitrobenzene as substrate. The class given is functional, tissue-based. The method, boiled down:
as §2

Assay [8] shares this target. In words: GST activity in the cytosols of the lung of ICR/Ha mice was determined by using 1-Chloro-2,4-dinitrobenzene as the substrate. The assay is classed as functional. The gist of the method: as §2
The target is the same in assay [9]. In words: Ratio is the compound /control(Specific activity in liver(GST)). The class given is functional, tissue-based. The gist of the method:
as §2

Assay [10] is filed under the species Mus musculus. In words: Ratio is the compound /control(SH in small bowel mucosa). The class given is functional. The method, boiled down:
as §1

Assay [11] has as its target T1, Glutathione S-transferase Mu 1 (Mus musculus). Put plainly: Ratio is the compound /control(Specific activity in lung). The assay is classed as functional. The method, boiled down:
as §2

Assay [12] in a line: Ratio is the compound /control(SH level in liver). The class given is functional, Mus musculus. The gist of the method:
as §1

For assay [13], the species on record is Mus musculus. Put plainly: Tissue acid-soluble sulfhydryl levels of small bowel mucosa of ICR/Ha mice. The class given is functional. The method, boiled down:
as §1

The nature of assay [14]: Tissue acid-soluble sulfhydryl levels of liver of ICR/Ha mice. The class given is functional, Mus musculus. The method, boiled down:
as §1

For assay [15], the species on record is Mus musculus. In words: GST activity in the cytosols of small bowel mucosa of ICR/Ha mice was determined by using 1-Chloro-2,4-dinitrobenzene as the substrate. The class given is functional. The method, boiled down:
as §2

For assay [16], the species on record is Mus musculus. Put plainly: GST activity in the cytosols of small bowel mucosa of ICR/Ha mice was determined by using 1-Chloro-2,4-di nitrobenzene as the substrate. The assay is classed as functional. The gist of the method: as §2

Turning to `CC(=O)OC1C[C@@]23CCC4c5ccoc5CC[C@@]4(C)C2CCC1C3` (some centres not stated), the values for the SH level (in the assay filed under Mus musculus [1]; in [5]) were 8.3 µmol/g and 13.3 µM/g, respectively. Also, the Specific activity (uM min-1 (mg of protein)-1) worked out at 1.83 in assay [2], 0.83 in assay [3], 2.24 in assay [7] and 0.29 in assay [8]. Also, the Ratio stood at 5.1 in assay [4]; 1.1 in assay [6]; 1.3 in [9]; 1.5 in the assay filed under Mus musculus [10]; 1.1 in assay [11]; 1.8 in assay [12].
For `CC(=O)OC1C[C@@]23CCC4c5ccoc5C=C[C@@]4(C)C2CCC1C3` (some centres not stated), the Specific activity (uM min-1 (mg of protein)-1) in [2] was 2.06; in [3], 0.94; in assay [7] it was 3.68; in [8], 0.3. The SH level in the assay filed under Mus musculus [13] was 10.8 µmol/g; in [14] it was 10.1 µM/g. In addition, the Ratio in [4] was 6.9; in assay [6], 1.4; in assay [9] it was 2.6; in the assay listed under Mus musculus [10], 1.7; in [11], 1; in assay [12] it was 1.1.
Take `C[C@@]12C=Cc3occc3C1CC[C@]13CC(O)C(CCC12)C3` (some centres not stated): the Specific activity (uM min-1 (mg of protein)-1) in assay [2] was found to be 1.72; in assay [3] it was 1.01; in assay [7] it was 3.57; in assay [8], 0.23. Further, the SH level in the assay filed under Mus musculus [13] worked out at 10.9 µmol/g; in assay [14] it was 9.5 µM/g. The Ratio amounted to 5.7 in assay [4]; 1.5 in assay [6]; 2.5 in [9]; 1.7 in the assay filed under Mus musculus [10]; 0.8 in assay [11]; 1.1 in [12].
Take `CC(=O)OC[C@@]1(O)C[C@@]23CCC4C5=C(CC[C@@]4(C)C2CCC1C3)OCC5` (some centres not stated): the SH level in the assay listed under Mus musculus [1] was 7.1 µmol/g; in assay [5], 15.6 µM/g. Besides, in the assay listed under Mus musculus [15], the Specific activity was 0.41 uM min-1 (mg of protein)-1. In addition, the Ratio in assay [4] came out at 1; in assay [9], 1.08; in the assay listed under Mus musculus [10], 1.2; in [12], 1.55. Moreover, the Specific activity (uM min-1 (mg of protein)-1) in [7] came to 1.27.
As to `C[C@@]12CCc3occc3C1CC[C@]13CC(=O)C(CCC12)C3` (some centres not stated), the results for the SH level (in the assay filed under Mus musculus [1]; in [5]) were 10.3 µmol/g and 13.3 µM/g, respectively. Besides, the Specific activity (uM min-1 (mg of protein)-1) in assay [2] was determined as 2.06; in assay [3] it was 0.88; in [7], 2.85; in assay [8], 0.29. Besides, the Ratio in assay [4] was found to be 5.7; in assay [6], 1.2; in assay [9] it was 1.7; in the assay filed under Mus musculus [10], 1.9; in [11] it was 1.1; in [12], 1.8.
Take `CC(=O)OC[C@@]1(O)C[C@@]23CC[C@@H]4c5ccoc5CC[C@@]4(C)[C@@H]2CC[C@@H]1C3` [CAFESTOL ACETATE]: the SH level was determined as 12 µmol/g in the assay filed under Mus musculus [1] and 14.3 µM/g in assay [5]. In addition, in the assay listed under Mus musculus [15], the Specific activity is 3 uM min-1 (mg of protein)-1. Besides, the Ratio worked out at 7.5 in assay [4], 2.74 in assay [9], 2 in the assay filed under Mus musculus [10] and 1.41 in assay [12]. For the same compound, the Specific activity (uM min-1 (mg of protein)-1) in assay [7] came to 3.24.
For `CC1(O)C[C@@]23CCC4c5ccoc5C=C[C@@]4(C)C2CCC1C3` (some centres not stated), the Specific activity (uM min-1 (mg of protein)-1) came out at 1.34 in [2], 0.92 in assay [3], 2.59 in [7] and 0.24 in [8]. In addition, the SH level is 7.7 µmol/g in the assay filed under Mus musculus [13] and 8.3 µM/g in assay [14]. Further, the Ratio in assay [4] came out at 4.5; in assay [6] it was 1.4; in assay [9], 1.8; in the assay filed under Mus musculus [10], 1.2; in assay [11], 0.8; in assay [12] it was 0.9.
With `C[C@@]12CCc3occc3C1CC[C@]13CCC(CCC12)C3` (some centres not stated), the values for the Specific activity (uM min-1 (mg of protein)-1) in assay [3], in [7] and in assay [8] were 0.85, 2.62 and 0.33, respectively. The Specific activity in the assay filed under Mus musculus [16] is given as 0.95 uM min-1 (mg of protein)-1. Also, the SH level stood at 8.4 µmol/g in the assay filed under Mus musculus [13] and 13 µM/g in assay [5]. Moreover, the Ratio in assay [4] is 2.6; in assay [6], 1.1; in assay [9], 1.6; in the assay filed under Mus musculus [10], 1.6; in assay [11] it was 1.3; in assay [12] it was 1.7.
In the case of `C[C@@]12C=Cc3occc3C1CC[C@]13CC(=O)C(CCC12)C3` (some centres not stated), the SH level is 10.4 µmol/g in the assay listed under Mus musculus [1] and 11.8 µM/g in [5]. The Specific activity (uM min-1 (mg of protein)-1) in assay [2] amounted to 1.84; in assay [3] it was 1.05; in assay [7] it was 3.67; in [8], 0.28. Moreover, the Ratio is 6.1 in assay [4]; 1.6 in assay [6]; 2.6 in [9]; 1.6 in the assay filed under Mus musculus [10]; 1 in assay [11]; 1.3 in [12].
Consider `C[C@@]12CCc3occc3C1CC[C@@]13CC(CCC12)C(O)(CO)C3` (some centres not stated), for which the SH level in the assay filed under Mus musculus [1] was 7.9 µmol/g; in [5] it was 14.9 µM/g. Also, the Specific activity (uM min-1 (mg of protein)-1) in assay [2] is 1.36; in assay [3], 0.91; in [7], 3.35; in assay [8], 0.26. Besides, the Ratio in [4] was 3.8; in assay [6], 1.2; in [9] it was 2; in the assay listed under Mus musculus [10], 1.5; in assay [11], 1; in [12], 2.
`C[C@@]12CCC3=C(CCO3)C1CC[C@@]13CC(CCC12)[C@@](O)(CO)C3` (some centres not stated): the SH level amounted to 6.5 µmol/g in the assay listed under Mus musculus [1] and 11.9 µM/g in assay [5]. Besides, the Specific activity in the assay listed under Mus musculus [15] is listed as 0.42 uM min-1 (mg of protein)-1. Moreover, the Ratio in assay [4] was determined as 1.1; in [9] it was 1.04; in the assay filed under Mus musculus [10] it was 1.1; in assay [12], 1.18. Further, the Specific activity (uM min-1 (mg of protein)-1) in assay [7] worked out at 1.22.
Regarding `C[C@@]12C=Cc3occc3C1CC[C@@]13CC(CCC12)C(O)(CO)C3` (some centres not stated), the SH level was 13.1 µmol/g in the assay filed under Mus musculus [1] and 13 µM/g in assay [5]. Also, the Specific activity (uM min-1 (mg of protein)-1) in [2] amounted to 2.21; in assay [3] it was 1.4; in assay [7] it was 4.3; in [8] it was 0.29. The Ratio stood at 7.3 in assay [4]; 2.1 in assay [6]; 3 in [9]; 2.1 in the assay filed under Mus musculus [10]; 1 in assay [11]; 1.5 in assay [12].

The values are drawn from ChEMBL document CHEMBL1123806, “Effects of derivatives of kahweol and cafestol on the activity of glutathione S-transferase in mice” (1987).
